Values after ≈ are worked out from the molar mass of the structure shown. Active and inactive are the calls of the source. The calls are words filed in the database; no cut-off is given here.
Key:
[1] = target: Motilin receptor (Oryctolagus cuniculus, UniProt A5A4K8); experiment: Agonist activity at motilin receptor in rabbit smooth muscle assessed as maximal possible tissue contraction; format: functional
Method in brief: (§1)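 Rabbit smooth muscle contractility assay. EC50 is the concentration giving 50% of the maximal possible contraction. Tachyphylaxis is the % contractile response to an EC90 drug concentration after three cycles of administration and washout.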

[2] = target: Motilin receptor (Oryctolagus cuniculus) (UniProt A5A4K8); experiment: Agonist activity at motilin receptor in rabbit smooth muscle assessed as tachyphylaxis at EC90 concentration after 4th dose; format: functional; method in brief: as §1
[3] = system: Streptococcus pneumoniae; experiment: Antibacterial activity against erythromycin-sensitive Streptococcus pneumoniae ATCC 6301; format: functional
Method in brief: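 MIC, the minimal growth inhibitory concentration, was determined in routine screening against the highly erythromycin-sensitive strain Streptococcus pneumoniae ATCC6301.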

[4] = system: Enterococcus faecalis; experiment: Antimicrobial activity against Enterococcus faecalis; format: functional, organism-based
Method in brief: (§2)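 MIC was determined across a panel of about 200 clinical isolates from a variety of specimens held in a university clinical microbiology collection, with about 10 isolates per species. The panel covers gut flora and organisms commonly known to develop antibiotic resistance.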

[5] = system: Enterococcus faecium; experiment: Antimicrobial activity against Enterococcus faecium; format: functional, organism-based; method in brief: as §2
[6] = system: Micrococcus luteus; experiment: Antimicrobial activity against Micrococcus luteus; format: functional, organism-based; method in brief: as §2
[7] = system: Staphylococcus aureus; experiment: Antimicrobial activity against Staphylococcus aureus; format: functional, organism-based; method in brief: as §2
[8] = system: Streptococcus equinus; experiment: Antimicrobial activity against Streptococcus bovis; format: functional, organism-based; method in brief: as §2
[9] = system: Streptococcus pneumoniae; experiment: Antimicrobial activity against Streptococcus pneumoniae; format: functional, organism-based; method in brief: as §2
[10] = system: Streptococcus pyogenes; experiment: Antimicrobial activity against Streptococcus pyogenes; format: functional, organism-based; method in brief: as §2
[11] = system: Corynebacterium jeikeium; experiment: Antimicrobial activity against Corynebacterium jeikeium; format: functional, organism-based; method in brief: as §2
[12] = system: Corynebacterium sp.; experiment: Antimicrobial activity against Corynebacterium sp.; format: functional, organism-based; method in brief: as §2
[13] = system: Lactobacillus sp.; experiment: Antimicrobial activity against Lactobacillus sp.; format: functional, organism-based; method in brief: as §2
[14] = system: Escherichia coli; experiment: Antimicrobial activity against Escherichia coli; format: functional, organism-based; method in brief: as §2
[15] = system: Klebsiella pneumoniae; experiment: Antimicrobial activity against Klebsiella pneumoniae; format: functional, organism-based; method in brief: as §2
[16] = system: Proteus mirabilis; experiment: Antimicrobial activity against Proteus mirabilis; format: functional, organism-based; method in brief: as §2
[17] = system: Haemophilus influenzae; experiment: Antimicrobial activity against Haemophilus influenzae; format: functional, organism-based; method in brief: as §2
[18] = system: Moraxella catarrhalis; experiment: Antimicrobial activity against Moraxella catarrhalis; format: functional, organism-based; method in brief: as §2
[19] = system: Bacteroides fragilis; experiment: Antimicrobial activity against Bacteroides fragilis; format: functional, organism-based; method in brief: as §2
[20] = system: Clostridioides difficile; experiment: Antimicrobial activity against Clostridium difficile; format: functional, organism-based; method in brief: as §2
[21] = system: Clostridium perfringens; experiment: Antimicrobial activity against Clostridium perfringens; format: functional, organism-based
Method in brief: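 MIC determined across a panel of about 200 clinical strains that represent gut flora and species known to develop antibiotic resistance. The panel included about 10 Clostridium perfringens isolates, taken from a variety of clinical specimens and held in the University of Rochester Medical Center clinical microbiology collection.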

[22] = system: Cutibacterium acnes; experiment: Antimicrobial activity against Propionibacterium acnes; format: functional, organism-based
[23] = system: Staphylococcus; experiment: Antimicrobial activity against Staphylococcus coagulase; format: functional, organism-based; method in brief: as §2
[24] = target: T1, hERG (KCNH2) (Homo sapiens, UniProt Q12809); experiment: Inhibition of human ERG expressed in HEK cells at 30 uM; format: cell-based, HEK293; conditions: HEK cells expressing human ERG
[25] = target: T1, hERG (KCNH2); experiment: Inhibition of human ERG expressed in HEK cells at 300 uM; format: cell-based, HEK293; conditions: HEK cells expressing human ERG
[26] = target: Voltage-gated inwardly rectifying potassium channel KCNH2 (Homo sapiens, UniProt Q12809); experiment: Inhibition of human ERG expressed in HEK cells; format: cell-based, HEK293
[27] = Ratio of IC50 for human ERG to EC50 for rabbit motilin receptor agonism; format: functional
Method in brief: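 The motilin EC50 came from the rabbit smooth muscle contraction assay, and the ratio of the two served as a cardiovascular safety predictor.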

Chain of Motilin receptor (A5A4K8 whole entry): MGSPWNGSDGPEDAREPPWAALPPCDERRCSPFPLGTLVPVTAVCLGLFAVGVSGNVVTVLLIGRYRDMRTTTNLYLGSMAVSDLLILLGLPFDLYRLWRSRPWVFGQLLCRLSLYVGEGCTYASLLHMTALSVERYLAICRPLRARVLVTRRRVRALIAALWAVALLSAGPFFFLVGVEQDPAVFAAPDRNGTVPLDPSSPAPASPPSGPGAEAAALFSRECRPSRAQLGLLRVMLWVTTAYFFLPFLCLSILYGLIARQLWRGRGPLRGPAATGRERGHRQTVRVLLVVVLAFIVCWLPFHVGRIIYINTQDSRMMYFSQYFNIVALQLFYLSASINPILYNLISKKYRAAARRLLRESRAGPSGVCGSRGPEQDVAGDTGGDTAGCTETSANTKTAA
Chain of Motilin receptor (Oryctolagus cuniculus) (A5A4K8 as listed by the source): as the sequence (A5A4K8 whole entry) above
T1 sequence (Q12809 whole entry): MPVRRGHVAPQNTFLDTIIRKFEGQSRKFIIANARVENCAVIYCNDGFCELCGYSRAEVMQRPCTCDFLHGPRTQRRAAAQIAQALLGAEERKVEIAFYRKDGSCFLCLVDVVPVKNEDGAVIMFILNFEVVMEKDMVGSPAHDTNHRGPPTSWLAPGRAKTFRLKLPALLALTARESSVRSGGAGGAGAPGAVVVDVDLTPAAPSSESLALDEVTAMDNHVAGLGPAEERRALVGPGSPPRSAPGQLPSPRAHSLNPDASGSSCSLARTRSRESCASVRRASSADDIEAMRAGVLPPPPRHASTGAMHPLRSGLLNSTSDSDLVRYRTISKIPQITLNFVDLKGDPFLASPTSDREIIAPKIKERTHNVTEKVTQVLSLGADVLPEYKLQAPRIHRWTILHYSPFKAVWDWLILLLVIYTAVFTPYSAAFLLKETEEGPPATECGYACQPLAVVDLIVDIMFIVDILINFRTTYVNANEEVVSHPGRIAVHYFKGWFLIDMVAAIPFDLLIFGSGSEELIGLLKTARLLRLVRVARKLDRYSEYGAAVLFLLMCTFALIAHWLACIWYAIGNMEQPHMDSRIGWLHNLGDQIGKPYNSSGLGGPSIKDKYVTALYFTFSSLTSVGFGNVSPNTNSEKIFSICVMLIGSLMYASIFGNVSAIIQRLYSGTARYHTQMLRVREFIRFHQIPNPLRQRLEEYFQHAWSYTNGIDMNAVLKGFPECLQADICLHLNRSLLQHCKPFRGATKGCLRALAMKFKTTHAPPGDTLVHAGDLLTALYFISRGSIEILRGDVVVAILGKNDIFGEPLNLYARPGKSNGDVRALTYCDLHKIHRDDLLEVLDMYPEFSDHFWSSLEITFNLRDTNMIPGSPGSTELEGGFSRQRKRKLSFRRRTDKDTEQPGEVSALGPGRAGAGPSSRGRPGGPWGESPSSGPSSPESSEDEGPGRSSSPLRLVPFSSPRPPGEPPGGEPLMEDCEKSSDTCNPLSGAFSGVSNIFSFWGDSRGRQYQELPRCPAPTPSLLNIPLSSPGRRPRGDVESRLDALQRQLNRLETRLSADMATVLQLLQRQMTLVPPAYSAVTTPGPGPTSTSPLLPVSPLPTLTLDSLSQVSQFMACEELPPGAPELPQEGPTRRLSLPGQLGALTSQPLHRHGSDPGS
Chain of Voltage-gated inwardly rectifying potassium channel KCNH2 (Q12809 whole entry): as above

## CC[C@H]1OC(=O)[C@H](C)[C@@H](O[C@H]2C[C@@](C)(OC)[C@@H](O)[C@H](C)O2)[C@H](C)[C@@H](O[C@@H]2O[C@H](C)C[C@H](N(C)C(C)C)[C@H]2O)[C@](C)(O)C[C@@H](C)[C@H](OCC(=O)NC)[C@H](C)[C@@H](O)[C@]1(C)O
[1]
  EC50: 0.058 µM
[2]
  Activity: 89%
[3]
  MIC: > 128 mg/L
[4]
  Activity: inactive
[5]
  Activity: inactive
[6]
  Activity: inactive
[7]
  Activity: inactive
[8]
  Activity: inactive
[9]
  Activity: inactive
[10]
  Activity: inactive
[11]
  Activity: inactive
[12]
  Activity: inactive
[13]
  Activity: inactive
[14]
  Activity: inactive
[15]
  Activity: inactive
[16]
  Activity: inactive
[17]
  Activity: inactive
[18]
  Activity: inactive
[19]
  Activity: inactive
[20]
  Activity: inactive
[21]
  Activity: inactive
[22]
  Activity: inactive
[23]
  Activity: inactive

## CC[C@H]1OC(=O)[C@H](C)[C@@H](O[C@H]2C[C@@](C)(OC)[C@@H](O)[C@H](C)O2)[C@H](C)[C@@H](O[C@@H]2O[C@H](C)C[C@H](N(C)C(C)C)[C@H]2O)[C@](C)(O)C[C@@H](C)[C@H](O)[C@H](C)[C@@H](O)[C@]1(C)O [3 9-DIHYDRO-N-DESMETHYL-N-ISOPROPYLERYTHROMYCIN A]
[1]
  EC50: 0.26 µM
[2]
  Activity: 85%
[3]
  MIC: 32 mg/L (≈ 41.9 µM)
[24]
  inhibition at 30 µM: 80%
[25]
  inhibition at 300 µM: 100%
[26]
  IC50: 10 µM
[27]
  Ratio IC50/EC50: 38

Reference: ChEMBL document CHEMBL1154611 (J Med Chem, 2009)
